Tests used:
[1] = Selectivity for glycine site
[2] = target: Glutamate receptor ionotropic, AMPA (Rattus norvegicus) (UniProt P19491+P19492+P19493+P19490); assay: Binding affinity against rat brain Non N-methyl-D-aspartate glutamate receptor glutamate site expressed in Xenopus oocyte
Summary of the method: (§1)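 Oocytes expressing whole rat brain poly(A)+ RNA (~50 ng injected), voltage-clamped with two electrodes 3–10 days after injection and perfused with Ringer pH 7.4. Antagonist perfused ~30 s before agonist, with washout over 1–5 min. Non-NMDA IC50 estimated from partial (three- or four-point) concentration-inhibition curves fit to a logistic equation with a slope factor. Final DMSO 0.03–0.3%.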

[3] = target: Glutamate receptor ionotropic, NMDA 1 (Rattus norvegicus) (UniProt P35439); assay: The compound was tested for binding affinity against NMDA receptor glycine site in Xenopus oocyte
Summary of the method: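 Xenopus stage V–VI oocytes injected with ~50 ng rat whole-brain poly(A)+ RNA; two-electrode voltage clamp at −70 mV, 3–10 days post-injection, frog Ringer pH 7.4. NMDA fixed at 100 µM, glycine 1 µM; antagonist pre-applied ~30 s with glycine. Amplitude read at the slow second-phase peak; IC50 from 3–4-point inhibition curves fit with slope factor.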

Rattus norvegicus = species: Rattus norvegicus; assay: The compound was tested for binding affinity against Non N-methyl-D-aspartate glutamate receptor glutamate site expressed in Xenopus oocyte; summary of the method: as §1

Structure (SMILES)	Selectivity [1]	Kb [2] [µM]	Kb [3] [µM]	Kb (Rattus norvegicus) [µM]
Oc1nc2cc(F)cc(C(F)(F)F)c2nc1O	4.8	16.3	–	–
Oc1nc2cc(Br)c(Br)cc2nc1O	19	4.05	–	–
Oc1nc2cc(Br)c(C(F)(F)F)cc2nc1O	5.7	1.49	–	–
Oc1nc2cc(C(F)(F)F)cc(Cl)c2nc1O	7.1	3.7	–	–
Oc1nc2ccc(Br)cc2nc1O	4.7	11.2	–	–
Oc1nc2cc(Cl)c(C(F)(F)F)cc2nc1O	9.8	2.55	–	–
O=[N+]([O-])c1cc2nc(O)c(O)nc2cc1Cl	2.3	0.64	–	–
O=[N+]([O-])c1c(Cl)c(Br)cc2nc(O)c(O)nc12	170	1.24	–	–
Oc1nc2cc(C(F)(F)F)cc(Br)c2nc1O	4.2	4.29	–	–
Oc1nc2cc(Cl)c(Cl)cc2nc1O	13	4.81	–	–
O=[N+]([O-])c1c(F)c(Br)cc2nc(O)c(O)nc12	35	1.4	–	–
Oc1nc2cc(Br)cc(Br)c2nc1O	6.8	6.01	–	–
Oc1nc2cc(F)c(Cl)c(F)c2nc1O	7.3	13.2	–	–
O=[N+]([O-])c1c(F)c(F)cc2nc(O)c(O)nc12	19	6.01	–	–
O=[N+]([O-])c1c(Cl)cc2nc(O)c(O)nc2c1[N+](=O)[O-]	24	–	0.042	0.99
Oc1nc2ccccc2nc1O	5.9	98.2	–	–
Oc1nc2cc(F)c(F)c(F)c2nc1O	5.4	30.4	–	–
O=[N+]([O-])c1ccc2nc(O)c(O)nc2c1	0.7	1.67	–	–
Oc1nc2cc(Cl)c(Cl)c(Br)c2nc1O	43	4.11	–	–
Oc1nc2cc(Cl)c(Cl)c(C(F)(F)F)c2nc1O	14	2.66	–	–
Oc1nc2cc(Cl)cc(C(F)(F)F)c2nc1O	7.6	4.67	–	–
O=[N+]([O-])c1c(Br)c(Br)cc2nc(O)c(O)nc12	140	–	–	0.89
Oc1nc2cc(F)c(C(F)(F)F)cc2nc1O	1.5	3.78	–	–
Oc1nc2cc(Cl)c(Cl)c(Cl)c2nc1O	51	4.19	–	–
Oc1nc2cc(F)c(F)c(Cl)c2nc1O	10	17.9	–	–
Oc1nc2cc(Cl)c(Br)cc2nc1O	16	5.7	–	–

Structure (SMILES)	Selectivity [1]	Kb [2] [µM]	Kb [3] [µM]	Kb (Rattus norvegicus) [µM]
O=[N+]([O-])c1c(Cl)c(C(F)(F)F)cc2nc(O)c(O)nc12	15	0.55	–	–
O=[N+]([O-])c1cc(C(F)(F)F)cc2nc(O)c(O)nc12	13	4.13	–	–
Oc1nc2cc(Cl)cc(Cl)c2nc1O	13	9.27	–	–
O=[N+]([O-])c1c(C(F)(F)F)cc(Cl)c2nc(O)c(O)nc12	–	> 30	–	–
Oc1nc2cc(F)c(F)cc2nc1O	4.5	21.5	–	–
Nc1c(Br)c(Br)cc2nc(O)c(O)nc12	66	3.32	–	–
Oc1nc2cc(Br)cc(C(F)(F)F)c2nc1O	14	3.4	–	–
Oc1nc2ccc(Cl)cc2nc1O	6.3	16.4	–	–
CC(=O)Nc1c(Cl)c(Cl)cc2nc(O)c(O)nc12	23	5.57	–	–
O=c1[nH]c2cc(Cl)c(Cl)c([N+](=O)[O-])c2[nH]c1=O	254	1.5	–	–
O=[N+]([O-])c1c(Br)c(C(F)(F)F)cc2nc(O)c(O)nc12	17	0.47	–	–
O=[N+]([O-])c1cc(Cl)cc2nc(O)c(O)nc12	16	8.02	–	–
O=[N+]([O-])c1c(F)c(Cl)cc2nc(O)c(O)nc12	81	1.61	–	–
O=[N+]([O-])c1c(Cl)ccc2nc(O)c(O)nc12	74	36.4	–	–
O=[N+]([O-])c1cccc2nc(O)c(O)nc12	> 5.8	> 100	–	–
O=[N+]([O-])c1c(Br)c(F)cc2nc(O)c(O)nc12	35	3.45	–	–
O=[N+]([O-])c1c(Br)ccc2nc(O)c(O)nc12	28	36.3	–	–
Oc1nc2cc(F)c(Cl)cc2nc1O	4.5	10.8	–	–
O=[N+]([O-])c1c(Br)c(Cl)cc2nc(O)c(O)nc12	120	0.95	–	–
Oc1nc2cc(C(F)(F)F)cc(C(F)(F)F)c2nc1O	4.9	2.21	–	–
Oc1nc2c(F)c(F)c(F)c(F)c2nc1O	8	26.6	–	–
Nc1c(Cl)c(Cl)cc2nc(O)c(O)nc12	88	5.19	–	–
O=[N+]([O-])c1c(F)c(Cl)c(F)c2nc(O)c(O)nc12	23	6.56	–	–
O=[N+]([O-])c1c(Cl)c(Cl)c(Cl)c2nc(O)c(O)nc12	11	14.1	–	–
Nc1c(C(F)(F)F)cc(Cl)c2nc(O)c(O)nc12	–	63.4	–	–
Oc1nc2cc(C(F)(F)F)c(Cl)c(Cl)c2nc1O	6.5	1.23	–	–
